# MrgX1 PAM = human MrgX1 positive allosteric modulation, primary screen; Q96LB2; MrgX1-HEK293, Fluo-4 calcium flux, FDSS; hits give high values; B-score at 10 µM; 310,000 compounds, 0.63% hits; AID 588675;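 active = plate-corrected calcium response at least 3 library SD above typical, normal starting fluorescence, not activating the receptor alone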;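 also: compound read alongside a low EC10 to EC30 dose of BAM8-22 agonist; peak minus trough fluorescence over baseline measured at the second addition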
# Target sequence (Q96LB2 whole entry, looked up): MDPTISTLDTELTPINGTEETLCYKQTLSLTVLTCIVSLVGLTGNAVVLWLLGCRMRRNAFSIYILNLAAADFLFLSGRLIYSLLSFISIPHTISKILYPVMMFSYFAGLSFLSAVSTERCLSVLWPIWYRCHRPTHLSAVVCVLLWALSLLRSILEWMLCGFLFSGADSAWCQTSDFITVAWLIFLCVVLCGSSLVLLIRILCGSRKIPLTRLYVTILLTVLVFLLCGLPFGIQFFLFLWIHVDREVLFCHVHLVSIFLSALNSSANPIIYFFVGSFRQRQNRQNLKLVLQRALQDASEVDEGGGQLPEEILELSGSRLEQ
# RGS4 inh = inhibitors of human RGS4; P49798; HEK293 M3R/RGS4 inducible, Fluo-4 calcium flux; hits give high values; triggered by carbachol at its EC20; B-score at 10 µM; 310,000 compounds, 0.45% hits; AID 463165;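 active = B-score, a plate-corrected calcium signal, over three deviations above library mean, with baseline fluorescence within five deviations of library mean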;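 also: RGS4 expression induced by doxycycline in cells with stable M3 receptor; B-score is computed from the integrated fluorescence ratio over baseline after carbachol; higher B-score means a larger calcium signal and so more RGS4 inhibition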
# Target sequence (P49798 whole entry, looked up): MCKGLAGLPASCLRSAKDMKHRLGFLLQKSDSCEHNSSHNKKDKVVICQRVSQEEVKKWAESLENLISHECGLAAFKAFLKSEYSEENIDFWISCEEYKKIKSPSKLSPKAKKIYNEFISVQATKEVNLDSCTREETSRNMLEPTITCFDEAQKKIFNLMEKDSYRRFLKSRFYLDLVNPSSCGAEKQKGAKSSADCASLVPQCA
# MrgX1 ag = agonists of human MrgX1 receptor; Q96LB2; MrgX1-HEK293 cells, Fluo-4 calcium fluorescence, agonist mode; hits give high values; B-score at 10 µM; 310,000 compounds, 0.44% hits; AID 588627;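 active = calcium response B-score plate-corrected fluorescence ratio at least 3 library SD, with starting fluorescence B-score inside 5 SD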
#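 Assay system: MrgX1-expressing HEK293 cells / Amount: fifteen thousand cells per well / Doses: test compound in the initial addition of three / Timing: cells plated overnight, dye loaded 0.5 h 37 °C, 0.5 h room temperature / Technique: kinetic calcium dye fluorescence, Fluo-4 NW / Control set: positive and negative controls per plate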
# RGS4 act = RGS4 potentiation or activation. HEK293 M3R/inducible RGS4, carbachol calcium flux Fluo4; hits give low values. B-score at 10 µM. 310,000 compounds, 0.92% hits. AID 463111;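 active = B-score of the integrated calcium signal more than 4 SD below the library mean, with starting fluorescence not abnormally high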;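 also: negative B-score means reduced calcium response which marks RGS4 activation or potentiation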
#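 test system = HEK293 cells with stable M3R and inducible RGS4 | schedule = recording 10 s baseline at 1 Hz, 100 s post-agonist | technique = Fluo4-AM (2 µM) calcium-flux fluorescence, kinetic read | measure = Agonist-evoked peak-minus-minimum fluorescence over baseline, integrated ratio, B score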
# MrgX1 antagonist = human MrgX1 receptor antagonism, primary screen; 310,000 compounds, 1.3% hits; B-score at 10 µM; Q96LB2; MRGX1-HEK293 calcium flux, Fluo-4, BAM8-22 antagonism; hits give low values; AID 588676;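 active = calcium-response B-score plate-corrected more than 3 library SD below zero, starting fluorescence within 5 deviations, no agonist response on first addition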;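 also: peak minus trough fluorescence over baseline after final BAM8-22 challenge near maximal dose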
# RGS4 act valid = confirmation of RGS4 activators | shares compounds with RGS4 act | HEK293 M3R/RGS4 inducible, carbachol calcium flux Fluo4 | inhibition, % at 10 µM | 1,100 compounds, 89% hits | AID 602282;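 active = inhibition above 3 SD of the buffer control wells, cut at about 41% in these data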;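 also: signal is the integrated peak-minus-minimum Fluo4 fluorescence over baseline ratio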
# M3R Ca counter = counter-screen for RGS4 activators: effect in non-induced cells. HEK293 M3R non-induced RGS4, Fluo4 calcium flux; after carbachol challenge at its EC90. 1,100 compounds, 82% hits. shares compounds with RGS4 act. inhibition, % at 10 µM;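 active = inhibition exceeding 3 SD of buffer-only control wells, cut at about 26% in these data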;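 also: percent drop in integrated peak-minus-baseline over baseline Fluo4 ratio after carbachol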
# The depositor's hits bear a star; i = inactive; · = no result given. The list is not random: actives were taken first. Their share in the collection is about 3.5%.
SMILES,MrgX1 PAM,RGS4 inh,MrgX1 ag,RGS4 act,MrgX1 antagonist,RGS4 act valid,M3R Ca counter
Cc1cccc(NC(=O)C(=O)NCCc2c[nH]c3ccccc23)c1C,i,i,i,i,i,·,·
C=CC[N+](C)(C)CC(=O)OCc1ccccc1,i,i,i,i,i,·,·
CCCCCCNC(=O)CCc1nc2cccnc2n1Cc1ccc(OC)cc1,i,i,i,i,i,·,·
Cc1c(O)c(CN2CCCCC2)cc2c3c(c(=O)oc12)CCC3,i,i,i,i,i,·,·
COc1cc(/C=C/c2[nH]c(=O)[nH]c(=O)c2[N+](=O)[O-])ccc1OCCC(C)C,i,i,i,i,i,·,·
Cc1cc(C)c(S(=O)(=O)NCc2cccnc2)cc1C,i,i,i,i,i,·,·
CC1CN(CCCCOc2cccc(Oc3ccccc3)c2)CC(C)O1 (configuration not stated),i,i,i,i,i,·,·
CCCCCCNS(=O)(=O)c1ccc(Cl)s1,i,i,i,-10*,i,43*,84*
CCOC(=O)c1c(N)sc2c(OCC)c(Br)ccc12,i,i,i,i,i,·,·
COc1cccc(CNC(=O)CCC2CCCN(c3cc(C)nc(N4CCCC4)n3)C2)c1 (configuration not stated),i,i,i,-12*,i,92*,94*
Cc1ccc2c(C(=O)CN3CCOCC3)c(C)[nH]c2c1,i,i,i,i,i,·,·
C=CCNC(=O)c1ccc2nc(-c3ccccc3)c(-c3ccccc3)nc2c1,i,i,i,-8.9*,i,77*,44*
Cc1cccc[n+]1CC(=O)N1c2ccccc2Sc2ccccc21,i,i,i,-14*,i,92*,87*
CCC(C(=O)Nc1ccccc1C(=O)N1CCCC1)N1C(=O)c2ccccc2C1=O (configuration not stated),i,i,i,i,i,·,·
Cc1cccc(-c2n[nH]c(=S)n2Cc2ccccc2)c1,i,i,i,-8*,i,0,0
CN1CCN(C2=C(Cl)C(=O)N(Cc3ccccc3)C2=O)CC1,i,i,i,i,i,·,·
COc1ccc(N=c2oc3ccccc3cc2C(=O)Nc2ccccn2)cc1OC,i,i,i,i,i,·,·
CCOc1ccc(N(C(=O)Nc2ccccc2)C2=NCCC2)cc1,i,i,i,i,i,·,·
COc1cc(C(=O)COC(=O)C2CCN(c3ccc(C(F)(F)F)cn3)CC2)ccc1OC(F)F,i,i,i,-8.7*,i,76*,84*
COc1ccc(NC(=O)/C(=C\c2ccc(F)cc2)NC(=O)c2ccco2)cc1,i,i,i,i,i,·,·
CCC(CC)C(=O)Nc1cccc(C(=O)N2CCOCC2)c1,i,i,i,-10*,i,0,0
CCCCCCOc1ccc(-c2ccc(C#N)cn2)cc1,i,i,i,-7.9*,i,71*,84*
CN1CCC(Oc2ccc(Sc3ccccc3)cc2)CC1,i,i,i,-8.2*,i,86*,41*
O=C(Nc1ccc(S(=O)(=O)N2CCOCC2)cc1)c1cc(-c2cc(Cl)ccc2O)n[nH]1,i,i,i,-8.4*,i,93*,71*
CC1Cc2ccccc2N1C(=O)COC(=O)c1c2c(nc3ccccc13)CCCCC2 (configuration not stated),i,i,i,-9*,i,88*,84*
SMILES,MrgX1 PAM,RGS4 inh,MrgX1 ag,RGS4 act,MrgX1 antagonist,RGS4 act valid,M3R Ca counter
CC(=O)Nc1sc(NC(=O)c2ccco2)nc1-c1cccs1,i,i,i,i,i,·,·
CC12CNCC(C)(CN(C(c3ccccc3)c3ccccc3)C1)C2,i,i,i,-7.7*,i,66*,27*
COc1ccc(C(O)(CCN2CCCCC2)C2CCCCC2)cc1 (configuration not stated),i,i,i,-10*,i,92*,95*
COc1ccc(NC(=O)CC2C(=O)N(c3ccc(F)cc3)C(=S)N2NC(=O)c2ccc(Cl)cc2)cc1 (configuration not stated),i,i,i,-11*,i,0,0
COc1cc(/C=N/c2oc(-c3ccccc3)cc2C#N)ccc1O,i,i,i,-7.8*,i,0,0
O=C(COc1ccccc1)Nc1cccc(-c2nc3ccccc3[nH]2)c1,i,i,i,-8.1*,i,76*,37*
Cc1ccc(NC(=S)NC2CCSc3ccccc32)cc1C (configuration not stated),i,i,i,-8.8*,i,92*,93*
CCc1noc(C)c1C(=O)N1CCCSC1=Nc1ccccc1,i,i,i,i,i,·,·
CN1CCN(C(=O)c2ccc(COc3ccc(C(C)(C)C)cc3)o2)CC1,i,i,i,-7.7*,i,90*,41*
O=C(CSc1nnc(-c2cccnc2)n1CCN1CCCCC1)Nc1cccc(Cl)c1,i,i,i,i,i,·,·
CCCC[C@@H]1CNCCN1CCc1cc(C(F)(F)F)cc(C(F)(F)F)c1,i,i,i,-7.9*,i,93*,86*
O=C(O)CSc1cc(C(=O)c2ccccc2O)cn2c(=O)c3c(-c4ccccc4)csc3nc12,i,i,i,i,i,·,·
O=S1(=O)N=C(N(CCO)/N=C/c2ccc(Cl)cc2)c2ccccc21,i,i,i,i,i,·,·
COc1ccc(Nc2nc(N3CCCC3)nc(N3CCOCC3)n2)cc1,i,i,i,i,i,·,·
COc1ccccc1NC(=O)CSc1nc(N)c(C#N)cc1C#N,i,i,i,i,i,·,·
COc1ccc(CN(C)C(=O)c2cc(-c3ccc(OC)c(OC)c3)nc3ccccc23)c(OC)c1,i,i,i,-9*,i,69*,84*
Nc1cc(=O)[nH]c(SCC(=O)Nc2ccc(Oc3ccccc3)cc2)n1,i,i,i,-10*,i,0,0
COc1ccccc1C(=O)NCC(=O)n1nc(C)cc1C,i,i,i,i,i,·,·

# Screens (PubChem BioAssay)
